In ChEMBL document CHEMBL1132930, “Characterization of the binding site of the histamine H(3) receptor. 2. Synthesis, in vitro pharmacology, and QSAR of a series of monosubstituted benzyl analogues of thioperamide” (J Med Chem, 2000):

Molecular target: Histamine H3 receptor (Cavia porcellus) (UniProt Q9JI35)
Details: Jejunum

Histamine H3 receptor (Cavia porcellus), sequence (Q9JI35 whole entry): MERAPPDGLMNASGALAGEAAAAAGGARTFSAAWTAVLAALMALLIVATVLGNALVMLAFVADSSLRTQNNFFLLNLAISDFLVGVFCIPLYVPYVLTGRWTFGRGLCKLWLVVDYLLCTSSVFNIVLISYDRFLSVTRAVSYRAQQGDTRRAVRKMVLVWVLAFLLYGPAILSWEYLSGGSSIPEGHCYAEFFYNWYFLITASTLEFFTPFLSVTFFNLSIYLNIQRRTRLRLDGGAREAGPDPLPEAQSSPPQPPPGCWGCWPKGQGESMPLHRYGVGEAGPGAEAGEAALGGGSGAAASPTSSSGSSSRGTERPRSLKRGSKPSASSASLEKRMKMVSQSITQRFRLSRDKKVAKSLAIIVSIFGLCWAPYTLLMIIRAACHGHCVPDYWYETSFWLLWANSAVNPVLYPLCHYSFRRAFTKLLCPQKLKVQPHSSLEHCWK

How did the pD2 turn out when `C[C@@H](N)Cc1c[nH]cn1` was run?
The pD2 was 7.8.

Molecular target: Histamine H3 receptor (Cavia porcellus, UniProt Q9JI35)
Assay: In vitro histamine H3 receptor antagonist activity was determined on guinea pig jejunum
Format: functional, tissue-based
Details: read-out: pA2 (converted)
Procedure, shortened: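 Guinea pig jejunum preparations, electrically stimulated to give contractile responses (acetylcholine release). H3 agonists inhibit these responses in a concentration-dependent way. Antagonist pA2 derived from that agonist inhibition, per a previously described method.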

Histamine H3 receptor, sequence (Q9JI35 whole entry): as above

For `S=C(NCc1cccc(Br)c1)N1CCC(c2c[nH]cn2)CC1`, which Kb is on record?
Its Kb is 0.0339 µM.

`S=C(NCc1cccc(I)c1)N1CCC(c2c[nH]cn2)CC1` was tested. Which Kb did it give?
Its Kb is 0.0158 µM.

For `S=C(NCc1ccc(Cl)cc1)N1CCC(c2c[nH]cn2)CC1`, which Kb is on record?
The Kb was 0.0617 µM.

With `S=C(NCc1ccccc1I)N1CCC(c2c[nH]cn2)CC1` as the compound, how does the Kb read?
Its Kb is 0.00741 µM.

How did the Kb turn out when `Fc1ccccc1C/N=C(\S)N1CCC(c2c[nH]cn2)CC1` was run?
Its Kb is 0.912 µM.

For `S=C(NCc1ccccc1Br)N1CCC(c2c[nH]cn2)CC1`, which Kb is on record?
The Kb was 0.0145 µM.

Which Kb does the source give for `S=C(NCc1ccccc1Cl)N1CCC(c2cnc[nH]2)CC1` here?
The Kb was 0.00617 µM.

`S=C(NCc1ccc(I)cc1)N1CCC(c2c[nH]cn2)CC1` was tested. Which Kb did it give?
Its Kb is 0.166 µM.

With `CC(C)(C)c1ccccc1C/N=C(\S)N1CCC(c2c[nH]cn2)CC1` as the compound, how does the Kb read?
Its Kb is 0.0288 µM.

`Cc1ccccc1C/N=C(\S)N1CCC(c2c[nH]cn2)CC1` was tested. Which Kb did it give?
Its Kb is 0.0955 µM.

`Fc1cccc(C/N=C(\S)N2CCC(c3c[nH]cn3)CC2)c1` was tested. Which Kb did it give?
Its Kb is 0.363 µM.

For `S=C(NCc1cccc(Cl)c1)N1CCC(c2c[nH]cn2)CC1`, which Kb is on record?
The Kb was 0.0389 µM.

For `Fc1ccc(C/N=C(\S)N2CCC(c3c[nH]cn3)CC2)cc1`, which Kb is on record?
Its Kb is 0.562 µM.

For `S=C(NCc1ccc(Br)cc1)N1CCC(c2c[nH]cn2)CC1`, which Kb is on record?
The Kb was 0.339 µM.

`S=C(NCc1ccccc1)N1CCC(c2c[nH]cn2)CC1` was tested. Which Kb did it give?
Its Kb is 0.0479 µM.
